Common to all, as to type: functional
Experiment [1] can be described thus: Cytotoxicity against human CNS cancer cells after 48 hrs. The following applies: Cancer cell lines. The method in brief: (§1)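 NCI 60-cell panel subpanel lines; compounds first screened at a single 10−5 M, then those passing threshold tested in five-concentration assay over 10−9 to 10−4 M (some to 10−3 M), 48 h exposure. Growth relative to untreated control measured as cell protein; GI50, TGI and LC50 derived; some values are means of two experiments.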

Experiment [2] is described as follows: Cytotoxicity against human COLON cells after 48 hrs. Summed up: as §1
Experiment [3] can be described thus: Cytotoxicity against human leukemia cells after 48 hrs. The following applies: Leukemia cell. The method in brief:
(§2)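 NCI 60-cell panel (subpanels include leukemia and prostate). […] Percent growth relative to untreated control; some repeats averaged over two experiments.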

The test system of experiment [4] is NSCLC. The experiment is described as follows: Cytotoxicity against human NSCLC cells after 48 hrs. Summed up:
as §1

Experiment [5] in a line: Cytotoxicity against human breast cancer cells after 48 hrs. The following applies: Cancer cell lines. Summed up:
as §1

A short description of experiment [6]: Cytotoxicity against human prostate cancer cells after 48 hrs. The following applies: Cancer cell lines. Summed up: as §2
A short description of experiment [7]: Cytotoxicity against human melanoma cells after 48 hrs. The following applies: Melanoma cell. Summed up:
as §1

Experiment [8] is described as follows: Cytotoxicity against human ovarian cancer cells after 48 hrs. The following applies: Cancer cell lines. The method in brief: as §1
Experiment [9] is described as follows: Cytotoxicity against human renal cancer cells after 48 hrs. The following applies: Cancer cell lines. Summed up:
as §1

Each structure is given as a SMILES string.

On to `COc1nc2sccn2c1/C=C1/C(=O)Nc2cccc(Cl)c21`, for which the GI50 in [1] amounted to 6.31 µM; in [2], 3720 nM; in [3] it was 2190 nM; in [4] it was 7.08 µM; in experiment [5], 3.24 µM; in experiment [6], 13.2 µM. In addition, the GI50 in experiment [7] was found to be 4.9 µM; in experiment [8] it was 4.68 µM; in experiment [9], 7.08 µM. Also, the LC50 in experiment [1] amounted to 87.1 µM; in experiment [5], 93.3 µM. Also, the TGI in [1] amounted to 32.4 µM; in experiment [2], 91.2 µM; in experiment [3], 64.6 µM; in experiment [4], 70.8 µM; in [5] it was 50.1 µM; in experiment [7], 60.3 µM. In addition, the results for the TGI in experiment [8] and in [9] were 43.6 µM and 49 µM, respectively. Moreover, the LC50 (concentration killing 50% of starting cells) in experiment [8] stood at 97.7 µM. Further, in experiment [9] (read-out: LC50 (the source's name)), the CC50 worked out at 89.1 µM.
On to `COc1nc2sccn2c1/C=C1/C(=O)N(C)c2ccccc21`, for which the GI50 was determined as 11 µM in experiment [1]; 2240 nM in [2]; 3890 nM in experiment [3]; 7.94 µM in experiment [4]; 2.19 µM in [5]; 21.4 µM in [6]. Besides, the GI50 in [7] stood at 8.71 µM; in [8] it was 6.46 µM; in [9], 15.8 µM. The TGI in experiment [1] is 77.6 µM; in [2], 60.3 µM; in experiment [3], 43.6 µM; in [4] it was 95.5 µM; in experiment [5], 60.3 µM; in experiment [7] it was 77.6 µM. In experiment [9], this molecule registered a concentration for total growth inhibition (TGI) of 85.1 µM.
Regarding `COc1nc2sccn2c1/C=C1/C(=O)Nc2ccc(Cl)cc21`, the 50% growth inhibitory concentration (GI50) in experiment [1] stood at 3.31 µM; in experiment [2], 1410 nM; in experiment [3], 1320 nM; in experiment [4], 4.27 µM; in experiment [5], 2.45 µM; in experiment [6] it was 3.98 µM. In addition, the GI50 is 3.72 µM in [7], 3.47 µM in experiment [8] and 3.31 µM in experiment [9]. Further, the TGI came out at 40.7 µM in experiment [1]; 64.6 µM in experiment [2]; 26.3 µM in experiment [3]; 89.1 µM in [4]; 74.1 µM in [5]; 81.3 µM in experiment [6]. Moreover, the values for the total growth inhibition concentration (TGI) in experiment [7], in experiment [8] and in experiment [9] were 40.7 µM, 46.8 µM and 58.9 µM, respectively.
`Cc1cn2c(/C=C3/C(=O)Nc4cc(Cl)ccc43)c(C)nc2s1`: the GI50 is 2.4 µM in experiment [1]; 980 nM in experiment [2]; 1070 nM in [3]; 2.29 µM in experiment [4]; 1.2 µM in experiment [5]; 2.29 µM in experiment [6]. Moreover, the concentration for 50% growth inhibition (GI50) in [7] was found to be 1.58 µM; in experiment [8] it was 7.41 µM; in [9], 4.79 µM. Moreover, the total growth inhibition concentration (TGI) in experiment [1] was determined as 25.7 µM; in experiment [2] it was 66.1 µM; in experiment [3], 37.1 µM; in [5] it was 15.8 µM; in experiment [7], 57.5 µM; in [9], 70.8 µM.
Regarding `Cc1nn2c(/C=C3/C(=O)Nc4ccc(F)cc43)c(C)nc2s1`, the GI50 in experiment [1] came to 20.9 µM; in [2] it was 4170 nM; in experiment [3], 2340 nM; in [4] it was 19.5 µM; in experiment [5], 6.31 µM; in experiment [7], 26.9 µM. Besides, the GI50 was 33.9 µM in [8] and 26.9 µM in experiment [9]. Further, the TGI in experiment [1] was 87.1 µM; in [5], 57.5 µM.
Regarding `COc1ccc2c(c1)/C(=C\c1c(-c3ccc(Cl)cc3)nc3sc(C)nn13)C(=O)N2`, the results for the concentration for 50% growth inhibition (GI50) in [1], in experiment [5] and in experiment [9] were 69.2 µM, 95.5 µM and 81.3 µM, respectively.
On to `Cc1nn2c(/C=C3/C(=O)Nc4ccc(F)cc43)c(-c3ccc(Cl)cc3)nc2s1`, for which the 50% growth inhibitory concentration (GI50) in experiment [1] worked out at 20.4 µM; in experiment [2] it was 38000 nM; in experiment [3], 25100 nM; in [4], 60.3 µM; in [5] it was 36.3 µM; in experiment [7] it was 66.1 µM. Further, the 50% growth inhibitory concentration (GI50) in experiment [8] came out at 21.9 µM; in experiment [9], 26.3 µM. The TGI in experiment [1] was determined as 79.4 µM; in experiment [5], 95.5 µM; in [9], 72.4 µM.

The values above are taken from ChEMBL document CHEMBL2062525, “Substituted 3-(5-imidazo[2,1-b]thiazolylmethylene)-2-indolinones and analogues: synthesis, cytotoxic activity, and study of the mechanism of action” (J Med Chem, 2012).
